{
  "source": "ChEMBL document CHEMBL4196081",
  "about": "“Synthesis and antimycobacterial activity of 1-(β-d-Ribofuranosyl)-4-coumarinyloxymethyl- / -coumarinyl-1,2,3-triazole” (Eur J Med Chem, 2018)",
  "key": {"[1]": {"test_system": "Mycobacterium tuberculosis", "assay": "Bactericidal activity against Mycobacterium tuberculosis H37Rv after 4 weeks by MABA", "format": "functional", "details": "672 h"}, "[2]": {"test_system": "Mycobacterium tuberculosis", "assay": "Antimycobacterial activity against MDR Mycobacterium tuberculosis isolate 591 after 15 days by MABA", "format": "functional", "details": "isolate 591, 360 h", "outline": "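MABA in 7H9 medium on MDR clinical isolate 591: filtered single-cell suspension, 1 × 10^6 cells per well with drug dilutions, aerobic 37 °C; 0.02 % resazurin added on day 15, overnight 37 °C. MIC = lowest concentration preventing blue-to-pink change. Triplicate; medium+inoculum and medium-only controls.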"}, "[3]": {"test_system": "Mycobacterium tuberculosis", "assay": "Antimycobacterial activity against Mycobacterium tuberculosis H37Rv after 10 days by MABA", "format": "functional", "details": "240 h", "outline": "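MABA in 7H9 medium: log-phase culture passed through 8 µm filter, density set by OD600 and McFarland standards, 1 × 10^6 cells per well with drug dilutions; aerobic incubation 37 °C 10 days, then 0.02 % resazurin, overnight 37 °C. MIC = lowest concentration preventing blue-to-pink change. Triplicate; medium+inoculum and medium-only controls.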"}, "[4]": {"test_system": "Mycobacterium tuberculosis", "assay": "Ratio of MBC to MIC for Mycobacterium tuberculosis H37Rv", "format": "functional"}, "[5]": {"biological_target": "DNA gyrase subunit B (Escherichia coli) (UniProt P0AES6)", "assay": "Inhibition of Escherichia coli DNA gyrase-B at 0.66 to 100 uM using relaxed pUC19 DNA as substrate after 1 hr by bromophenol blue dye based agarose gel electrophoresis method", "outline": "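E. coli DNA gyrase, 1 unit, with 0.3 µg relaxed pUC19 plasmid in 1X gyrase assay buffer. Compound added as 0.2 µL from 100 µM stock; ciprofloxacin positive control, DMSO solvent control. Incubated 37 °C for 1 h, stopped with 50% glycerol/0.25% bromophenol blue. Run on 1% agarose in 0.5X TBE pH 8.3, 16 h at 30 mA, ethidium bromide stained, UV visualised for supercoiling.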"}, "[6]": {"assay": "Cytotoxicity against human THP1 cells assessed as cell viability at 37.48 ug/ml after 48 hrs by MTT assay relative to control", "format": "cell-based", "details": "THP-1 cells, read-out: Activity", "outline": "(§1)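 THP-1 cells (human monocytic line) seeded at 10^4 per well and adhered with phorbol myristate acetate (20 ng/mL). Then given fresh RPMI with 10% foetal calf serum and 2 mM L-glutamine, plus compound by serial double dilution (4.68–150 µg/mL), with DMSO and no-DMSO controls. Incubated 24 or 48 h at 37 °C, 5% CO2. MTT added for 4 h, formazan dissolved in DMSO, A540 read, percentage survival calculated.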"}, "[7]": {"assay": "Cytotoxicity against human THP1 cells assessed as cell viability at 150 ug/ml after 24 hrs by MTT assay relative to control", "format": "cell-based", "details": "THP-1 cells, read-out: Activity", "outline": "as §1"}, "[8]": {"assay": "Cytotoxicity against human THP1 cells assessed as cell viability at 75 ug/ml after 24 hrs by MTT assay relative to control", "format": "cell-based", "details": "THP-1 cells, read-out: Activity", "outline": "as §1"}, "[9]": {"assay": "Cytotoxicity against human THP1 cells assessed as cell viability at 150 ug/ml after 48 hrs by MTT assay relative to control", "format": "cell-based", "details": "THP-1 cells, read-out: Activity", "outline": "as §1"}, "[10]": {"assay": "Cytotoxicity against human THP1 cells assessed as cell viability at 18.72 ug/ml after 24 hrs by MTT assay relative to control", "format": "cell-based", "details": "THP-1 cells, read-out: Activity", "outline": "as §1"}, "[11]": {"assay": "Selectivity index, ratio of IC50 for cytotoxicity against human THP1 cells to MIC for Mycobacterium tuberculosis H37Rv", "format": "toxicity, cell-based", "details": "THP-1 cells, read-out: Selectivity Index", "outline": "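THP-1 cells, 10^4/well, adhered with PMA 20 ng/mL, in RPMI with 10 % FCS and 2 mM L-glutamine; exposed to 4.68–150 µg/mL for 24 and 48 h at 37 °C, 5 % CO2; MTT 4 h, formazan in DMSO, A540. Index = THP-1 IC50 divided by H37Rv MABA MIC.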"}, "[12]": {"assay": "Cytotoxicity against human THP1 cells assessed as cell viability at 75 ug/ml after 48 hrs by MTT assay relative to control", "format": "cell-based", "details": "THP-1 cells, read-out: Activity", "outline": "as §1"}, "[13]": {"assay": "Cytotoxicity against human THP1 cells assessed as cell viability at 9.36 ug/ml after 24 hrs by MTT assay relative to control", "format": "cell-based", "details": "THP-1 cells, read-out: Activity", "outline": "as §1"}, "[14]": {"assay": "Cytotoxicity against human THP1 cells assessed as cell viability at 4.68 ug/ml after 48 hrs by MTT assay relative to control", "format": "cell-based", "details": "THP-1 cells, read-out: Activity", "outline": "as §1"}, "[15]": {"assay": "Cytotoxicity against human THP1 cells assessed as cell viability at 37.48 ug/ml after 24 hrs by MTT assay relative to control", "format": "cell-based", "details": "THP-1 cells, read-out: Activity", "outline": "as §1"}, "[16]": {"assay": "Cytotoxicity against human THP1 cells assessed as cell viability at 4.68 ug/ml after 24 hrs by MTT assay relative to control", "format": "cell-based", "details": "THP-1 cells, read-out: Activity", "outline": "as §1"}, "[17]": {"assay": "Cytotoxicity against human THP1 cells assessed as cell viability at 18.72 ug/ml after 48 hrs by MTT assay relative to control", "format": "cell-based", "details": "THP-1 cells, read-out: Activity", "outline": "as §1"}, "[18]": {"test_system": "THP-1", "assay": "Cytotoxicity against human THP1 cells assessed as growth inhibition after 24 to 48 hrs by MTT assay", "format": "cell-based", "outline": "as §1"}, "[19]": {"assay": "Cytotoxicity against human THP1 cells assessed as cell viability at 9.36 ug/ml after 48 hrs by MTT assay relative to control", "format": "cell-based", "details": "THP-1 cells, read-out: Activity", "outline": "as §1"}},
  "note": "Active and inactive are the calls of the source. The rule behind the calls is not given here.",
  "data": [
    {"smiles": "O=C(OC[C@H]1O[C@@H](n2cc(-c3ccc4ccc(=O)oc4c3)nn2)[C@H](OC(=O)c2ccccc2)[C@@H]1OC(=O)c1ccccc1)c1ccccc1", "values": [
      {"measurement": "MBC", "setting": "[1]", "result": 30.4, "unit": "µM"},
      {"measurement": "MIC", "setting": "[2]", "result": 30.4, "unit": "µM"},
      {"measurement": "MIC", "setting": "[3]", "result": 15.2, "unit": "µM"},
      {"measurement": "Ratio", "setting": "[4]", "result": 2}
    ]},
    {"smiles": "Cc1cc(=O)oc2cc(OCc3cn([C@@H]4O[C@H](COC(=O)c5ccccc5)[C@@H](OC(=O)c5ccccc5)[C@H]4OC(=O)c4ccccc4)nn3)ccc12", "values": [
      {"measurement": "MBC", "setting": "[1]", "result": 17.1, "unit": "µM"},
      {"measurement": "MIC", "setting": "[2]", "result": 11.4, "unit": "µM"},
      {"measurement": "MIC", "setting": "[3]", "result": 8.5, "unit": "µM"},
      {"measurement": "Ratio", "setting": "[4]", "result": 2}
    ]},
    {"smiles": "Cc1cc(=O)oc2cc(-c3cn([C@@H]4O[C@H](CO)[C@@H](O)[C@H]4O)nn3)c(Cl)cc12", "values": [
      {"measurement": "MIC", "setting": "[2]", "result": 25.4, "unit": "µM"},
      {"measurement": "MIC", "setting": "[3]", "result": 30.5, "unit": "µM"}
    ]},
    {"smiles": "O=C(O)c1cn(C2CC2)c2cc(N3CCNCC3)c(F)cc2c1=O", "values": [
      {"measurement": "inhibition", "setting": "[5]", "result": "Active"}
    ]},
    {"smiles": "O=c1ccc2ccc(OCc3cn([C@@H]4O[C@H](CO)[C@@H](O)[C@H]4O)nn3)cc2o1", "values": [
      {"measurement": "viability at 48 h, 37.48 ug/ml", "setting": "[6]", "result": 63, "unit": "%"},
      {"measurement": "viability at 24 h, 150 ug/ml", "setting": "[7]", "result": 60, "unit": "%"},
      {"measurement": "viability at 24 h, 75 ug/ml", "setting": "[8]", "result": 68, "unit": "%"},
      {"measurement": "MBC", "setting": "[1]", "result": 26.6, "unit": "µM"},
      {"measurement": "viability at 48 h, 150 ug/ml", "setting": "[9]", "result": 55, "unit": "%"},
      {"measurement": "viability at 24 h, 18.72 ug/ml", "setting": "[10]", "result": 89, "unit": "%"},
      {"measurement": "selectivity ratio", "setting": "[11]", "result": 37.7},
      {"measurement": "viability at 48 h, 75 ug/ml", "setting": "[12]", "result": 59, "unit": "%"},
      {"measurement": "viability at 24 h, 9.36 ug/ml", "setting": "[13]", "result": 91, "unit": "%"},
      {"measurement": "MIC", "setting": "[2]", "result": 15.9, "unit": "µM"},
      {"measurement": "MIC", "setting": "[3]", "result": 10.6, "unit": "µM"},
      {"measurement": "viability at 48 h, 4.68 ug/ml", "setting": "[14]", "result": 89, "unit": "%"},
      {"measurement": "viability at 24 h, 37.48 ug/ml", "setting": "[15]", "result": 86, "unit": "%"},
      {"measurement": "viability at 24 h, 4.68 ug/ml", "setting": "[16]", "result": 100, "unit": "%"},
      {"measurement": "Ratio", "setting": "[4]", "result": 2.5},
      {"measurement": "viability at 48 h, 18.72 ug/ml", "setting": "[17]", "result": 84, "unit": "%"},
      {"measurement": "IC50", "setting": "[18]", "result": "> 400", "unit": "µM"},
      {"measurement": "viability at 48 h, 9.36 ug/ml", "setting": "[19]", "result": 86, "unit": "%"}
    ]},
    {"smiles": "CO[C@H]1/C=C/O[C@@]2(C)Oc3c(C)c(O)c4c(O)c(c(/C=N/N5CCN(C)CC5)c(O)c4c3C2=O)NC(=O)/C(C)=C\\C=C\\[C@H](C)[C@H](O)[C@@H](C)[C@@H](O)[C@@H](C)[C@H](OC(C)=O)[C@@H]1C", "note": "[RIFAMPIN]", "values": [
      {"measurement": "MIC", "setting": "[2]", "result": 152, "unit": "µM"},
      {"measurement": "MIC", "setting": "[3]", "result": 0.02, "unit": "µM"}
    ]},
    {"smiles": "Cc1cc(=O)oc2cc(OCc3cn([C@@H]4O[C@H](CO)[C@@H](O)[C@H]4O)nn3)c(Cl)cc12", "values": [
      {"measurement": "MBC", "setting": "[1]", "result": 37.7, "unit": "µM"},
      {"measurement": "MIC", "setting": "[2]", "result": 18.9, "unit": "µM"},
      {"measurement": "MIC", "setting": "[3]", "result": 18.9, "unit": "µM"},
      {"measurement": "Ratio", "setting": "[4]", "result": 2}
    ]},
    {"smiles": "Cc1cc(=O)oc2cc(OCc3cn([C@@H]4O[C@H](COC(=O)c5ccccc5)[C@@H](OC(=O)c5ccccc5)[C@H]4OC(=O)c4ccccc4)nn3)c(Cl)cc12", "values": [
      {"measurement": "MBC", "setting": "[1]", "result": 27.2, "unit": "µM"},
      {"measurement": "MIC", "setting": "[2]", "result": 20.4, "unit": "µM"},
      {"measurement": "MIC", "setting": "[3]", "result": 13.5, "unit": "µM"},
      {"measurement": "Ratio", "setting": "[4]", "result": 2}
    ]},
    {"smiles": "O=C(OC[C@H]1O[C@@H](n2cc(-c3ccc4c(-c5ccccc5)cc(=O)oc4c3)nn2)[C@H](OC(=O)c2ccccc2)[C@@H]1OC(=O)c1ccccc1)c1ccccc1", "values": [
      {"measurement": "MBC", "setting": "[1]", "result": 24.5, "unit": "µM"},
      {"measurement": "MIC", "setting": "[2]", "result": 13.6, "unit": "µM"},
      {"measurement": "MIC", "setting": "[3]", "result": 10.9, "unit": "µM"},
      {"measurement": "Ratio", "setting": "[4]", "result": 2.25}
    ]}
  ]
}
